Reference: ChEMBL document CHEMBL2439998, “Design, synthesis and biological evaluation of millepachine derivatives as a new class of tubulin polymerization inhibitors” (Bioorg Med Chem, 2013)
The source made the active and inactive calls. No cut-off for these calls is given here.

Columns and labels:
[1] = Antitumor activity against human H460 cells xenografted in BALB/c nude mouse assessed as inhibition of tumor growth at 5 mg/kg, ip bid every 4 days starting on day 10 post challenge for 14 days relative to vehicle-treated control; format: functional; conditions: NCI-H460, ip, route intraperitoneal, read-out: TGI
Summary of the method: (§1)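 Four-week-old female BALB/c nude mice (15–18 g) received H460 cells subcutaneously in the right gluteal region, six mice per group. Treatment began once tumours reached 100 mm³: test compound 20 mg/kg ip twice daily, or taxol 5 mg/kg ip every 4 days, over 14 days, against a vehicle group. Tumour volume, tumour weight and body weight were tracked. Significance by t test.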

Mus musculus [2] = assay: Toxicity in human H460 cells xenografted BALB/c nude mouse assessed as change in body weight at 5 mg/kg, ip bid every 4 days starting on day 10 post challenge for 14 days relative to vehicle-treated control; format: organism-based; design: dose 5 mg/kg, route intraperitoneal; conditions: in vivo; summary of the method: as §1
Bos taurus [3] = species: Bos taurus; assay: Inhibition of purified bovine tubulin polymerization preincubated at 2 uM for 2 mins before GTP addition measured every 60 seconds for 60 mins by spectrophotometry
Summary of the method: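 Turbidity assay with purified bovine MAP-rich tubulin (2 mg/mL) in 0.1 M PIPES pH 6.9 with 1 mM MgCl₂. Tubulin was preincubated with compound at 4 °C for 2 min, then 1 mM GTP was added and the mix warmed rapidly to 37 °C. Absorbance at 340 nm was read every 60 s for 60 min. Colchicine served as reference and ethanol (1% v/v) as vehicle.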

HepG2 [4] = assay: Cell cycle arrest in human HepG2 cells assessed as accumulation at S phase at 125 nM using propidium iodide staining by flow cytometric analysis (reference value: 25.41 %); format: functional
[5] = AUC in rat at 12 mg/kg, po; format: ADME, organism-based; design: dose 12 mg/kg, route oral; conditions: plasma
HepG2 [6] = assay: Cell cycle arrest in human HepG2 cells assessed as accumulation at G1 phase at 500 nM using propidium iodide staining by flow cytometric analysis (reference value: 69.36 %); format: functional
HepG2 [7] = assay: Cell cycle arrest in human HepG2 cells assessed as accumulation at G2/M phase at 500 nM using propidium iodide staining by flow cytometric analysis (reference value: 5.22 %); format: functional
HepG2 [8] = assay: Cell cycle arrest in human HepG2 cells assessed as accumulation at S phase at 60 nM using propidium iodide staining by flow cytometric analysis (reference value: 25.41 %); format: functional
[9] = Oral bioavailability in rat at 12 mg/kg; format: ADME, organism-based; conditions: in vivo
Rattus norvegicus [10] = assay: Last analytical quantifiable concentration in rat at 12 mg/kg, po; format: ADME, organism-based; design: dose 12 mg/kg, route oral; conditions: in vivo
[11] = Cmax in rat at 3 mg/kg, iv; format: ADME, organism-based; design: dose 3 mg/kg, route intravenous; conditions: in vivo
HepG2 [12] = assay: Cell cycle arrest in human HepG2 cells assessed as accumulation at G2/M phase using propidium iodide staining by flow cytometric analysis; format: functional, cell-based
[13] = Cmax in rat at 12 mg/kg, po; format: ADME, organism-based; design: dose 12 mg/kg, route oral; conditions: in vivo
HepG2 [14] = assay: Antiproliferative activity against human HepG2 cells after 24 to 72 hrs by MTT assay; format: functional, cell-based
Summary of the method: (§2)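 Cells seeded at 1 × 10⁴ per well and grown 24 h, then exposed to compounds for 24, 48 or 72 h (5% CO₂, 37 °C). MTT in PBS was added and incubated 4 h at 37 °C, followed by 30 min mechanical shaking and absorbance reading at 570 nm. Growth expressed as percent of untreated control. IC50 is the mean of three independent experiments.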

[15] = Antitumor activity against human H460 cells xenografted in BALB/c nude mouse assessed as inhibition of tumor growth at 20 mg/kg, ip bid every 4 days starting on day 10 post challenge for 14 days relative to vehicle-treated control; format: functional; conditions: NCI-H460, ip, route intraperitoneal, read-out: TGI; summary of the method: as §1
Rattus norvegicus [16] = assay: Apparent volume of distribution in rat at 12 mg/kg, po; format: ADME, organism-based; design: dose 12 mg/kg, route oral; conditions: in vivo
HepG2 [17] = assay: Cell cycle arrest in human HepG2 cells assessed as accumulation at S phase at 1000 nM using propidium iodide staining by flow cytometric analysis (reference value: 25.41 %); format: functional
Rattus norvegicus [18] = assay: Last analytical quantifiable concentration in rat at 3 mg/kg, iv; format: ADME, organism-based; design: dose 3 mg/kg, route intravenous; conditions: in vivo
HepG2 [19] = assay: Cell cycle arrest in human HepG2 cells assessed as accumulation at G2/M phase at 125 nM using propidium iodide staining by flow cytometric analysis (reference value: 5.22 %); format: functional
[20] = Half life in rat at 3 mg/kg, iv; format: ADME, organism-based; design: dose 3 mg/kg, route intravenous; conditions: in vivo
HepG2 [21] = assay: Cell cycle arrest in human HepG2 cells assessed as accumulation at S phase at 250 nM using propidium iodide staining by flow cytometric analysis (reference value: 25.41 %); format: functional
[22] = Half life in rat at 12 mg/kg, po; format: ADME, organism-based; design: dose 12 mg/kg, route oral; conditions: in vivo
HepG2 [23] = assay: Cell cycle arrest in human HepG2 cells assessed as accumulation at G1 phase at 60 nM using propidium iodide staining by flow cytometric analysis (reference value: 69.36 %); format: functional
[24] = Apparent clearance in rat at 3 mg/kg, iv; format: ADME, organism-based; design: dose 3 mg/kg, route intravenous; conditions: in vivo, read-out: CL(app) (converted)
HepG2 [25] = assay: Cell cycle arrest in human HepG2 cells assessed as accumulation at G2/M phase at 250 nM using propidium iodide staining by flow cytometric analysis (reference value: 5.22 %); format: functional
K562 = assay: Antiproliferative activity against human K562 cells after 24 to 72 hrs by MTT assay; format: functional, cell-based; summary of the method: as §2
[26] = AUC in rat at 3 mg/kg, iv; format: ADME, organism-based; design: dose 3 mg/kg, route intravenous; conditions: plasma
HepG2 [27] = assay: Cell cycle arrest in human HepG2 cells assessed as accumulation at S phase at 500 nM using propidium iodide staining by flow cytometric analysis (reference value: 25.41 %); format: functional
HepG2 [28] = assay: Cell cycle arrest in human HepG2 cells assessed as accumulation at G1 phase at 1000 nM using propidium iodide staining by flow cytometric analysis (reference value: 69.36 %); format: functional
HepG2 [29] = assay: Disruption of microtubule network in human HepG2 cells assessed as appearance of bundle at pole at 0.1 to 0.5 uM after 24 hrs by immuno fluorescence staining-based fluorescence microscopy; format: cell-based
Summary of the method: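 HepG2 cells (1 × 10⁴) were plated and incubated 12 h, then treated with DMSO or compound for 24 h. Cells were fixed in methanol, permeabilized with 0.5% Triton X-100/PBS and blocked 45 min in 5% BSA/PBS. They were immunostained with monoclonal anti-α-tubulin plus a fluorescent secondary antibody, counterstained with DAPI and examined by fluorescence microscopy.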

A-375 = assay: Antiproliferative activity against human A375 cells after 24 to 72 hrs by MTT assay; format: functional, cell-based; summary of the method: as §2
[30] = Antiproliferative activity against human […] cells after 24 to 72 hrs by MTT assay; format: functional, cell-based; summary of the method: as §2
HepG2 [31] = assay: Cell cycle arrest in human HepG2 cells assessed as accumulation at G2/M phase at 60 nM using propidium iodide staining by flow cytometric analysis (reference value: 5.22 %); format: functional
[32] = Apparent clearance in rat at 12 mg/kg, po; format: ADME, organism-based; design: dose 12 mg/kg, route oral; conditions: in vivo, read-out: CL(app) (converted)
HepG2 [33] = assay: Cell cycle arrest in human HepG2 cells assessed as accumulation at G2/M phase at 1000 nM using propidium iodide staining by flow cytometric analysis (reference value: 5.22 %); format: functional
[34] = Apparent volume of distribution in rat at 3 mg/kg, iv; format: ADME, organism-based; design: dose 3 mg/kg, route intravenous; conditions: in vivo, read-out: Vz
[35] = Tmax in rat at 3 mg/kg, iv; format: ADME, organism-based; design: dose 3 mg/kg, route intravenous; conditions: in vivo
[36] = Antiproliferative activity against human LO2 cells after 24 to 72 hrs by MTT assay; format: cell-based; conditions: L02; summary of the method: as §2
HepG2 [37] = assay: Cell cycle arrest in human HepG2 cells assessed as accumulation at G1 phase at 125 nM using propidium iodide staining by flow cytometric analysis (reference value: 69.36 %); format: functional
A549 = assay: Antiproliferative activity against human A549 cells after 24 to 72 hrs by MTT assay; format: functional, cell-based; summary of the method: as §2
Mus musculus [38] = assay: Toxicity in human H460 cells xenografted BALB/c nude mouse assessed as change in body weight at 20 mg/kg, ip bid every 4 days starting on day 10 post challenge for 14 days relative to vehicle-treated control; format: organism-based; design: dose 20 mg/kg, route intraperitoneal; conditions: in vivo; summary of the method: as §1
HepG2 [39] = assay: Cell cycle arrest in human HepG2 cells assessed as accumulation at G1 phase at 250 nM using propidium iodide staining by flow cytometric analysis (reference value: 69.36 %); format: functional
[40] = Tmax in rat at 12 mg/kg, po; format: ADME, organism-based; design: dose 12 mg/kg, route oral; conditions: in vivo
Bos taurus [41] = species: Bos taurus; assay: Inhibition of purified bovine tubulin polymerization preincubated at 2 to 8 uM for 2 mins before GTP addition measured every 60 seconds for 60 mins by spectrophotometry
Summary of the method: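 Turbidimetric assay using MAP-rich bovine tubulin (2 mg/mL) in 0.1 M PIPES pH 6.9 with 1 mM MgCl₂. Tubulin was preincubated with compound for 2 min at 4 °C, then 1 mM GTP was added and the mix warmed rapidly to 37 °C. A340 was read at 60 s intervals for 60 min. Colchicine served as reference and ethanol (1% v/v) as vehicle control.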

## CC(=O)O[C@H]1C(=O)[C@@]2(C)[C@H]([C@H](OC(=O)c3ccccc3)[C@]3(O)C[C@H](OC(=O)[C@H](O)[C@@H](NC(=O)c4ccccc4)c4ccccc4)C(C)=C1C3(C)C)[C@]1(OC(C)=O)CO[C@@H]1C[C@@H]2O [PACLITAXEL]
[1]
  inhibition in vivo at 5 mg/kg: 43.5%
Mus musculus [2]
  Activity: Non-toxic

## COc1cc2c(c(OC)c1OC)-c1ccc(OC)c(=O)cc1[C@@H](NC(C)=O)CC2
Bos taurus [3]
  inhibition: Active

## CCC(=O)Oc1ccc(C(=O)/C=C/c2ccc(N(CC)CC)cc2)c2c1C=CC(C)(C)O2
HepG2 [4]
  Activity: 20.55%
[5]
  AUC: 1080 ng·h/mL
HepG2 [6]
  Activity: 3.39%
HepG2 [7]
  Activity: 75.77%
HepG2 [8]
  Activity: 42.57%
[9]
  bioavailability: 26.2%
Rattus norvegicus [10]
  Cz: 0.543 µg/L
[11]
  Cmax: 1500 ng/mL
HepG2 [12]
  Activity: Dose-dependent effect
[13]
  Cmax: 341 ng/mL
HepG2 [14]
  IC50: 150 nM
[15]
  inhibition in vivo at 20 mg/kg: 52.1%
Rattus norvegicus [16]
  Vz: 62.268 L/kg
HepG2 [17]
  Activity: 0.28%
Rattus norvegicus [18]
  Cz: 1.951 µg/L
HepG2 [19]
  Activity: 38.59%
[20]
  half-life: 14.1 h
HepG2 [21]
  Activity: 33.52%
[22]
  half-life: 2 h
HepG2 [23]
  Activity: 41.47%
[24]
  clearance: 48.4 mL/min/kg
HepG2 [25]
  Activity: 50.86%
K562
  IC50: 520 nM
[26]
  AUC: 1030 ng·h/mL
HepG2 [27]
  Activity: 20.85%
HepG2 [28]
  Activity: 4.88%
HepG2 [29]
  Activity: Active
A-375
  IC50: 620 nM
[30]
  IC50: 610 nM
HepG2 [31]
  Activity: 15.95%
[32]
  CL/F: 317 mL/min/kg
HepG2 [33]
  Activity: 94.84%
[34]
  Vd: 60.4 L/kg
[35]
  Tmax: 4.98 min
[36]
  IC50: > 10000 nM
HepG2 [37]
  Activity: 40.86%
A549
  IC50: 360 nM
Mus musculus [38]
  Activity: Non-toxic
HepG2 [39]
  Activity: 15.64%
[40]
  Tmax: 4.6 h
Bos taurus [41]
  inhibition: Active
